Shown are actives, neighbours in structure and some others; about 2.9% of the full set was active somewhere.
SF-1 act: SF-1 (human) activation; CHO-K1 Gal4-SF-1 LBD luciferase reporter; % increase over DMSO SF-1-specific signal; activation, % at 10 µM; 65,000 compounds, 1.9% hits;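 active means activation above the mean activation of all tested compounds plus 3 SD, cut at about 50% in these data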
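System: CHO-K1 cells with Gal4–hSF-1 LBD chimera plus Gal4-driven luciferase; quantity: 4,000 CHO-K1 cells per well; compound: one dose, 10 µM compound, 1% DMSO; times: 20 h compound treatment, 37 °C; measured by: SteadyLite luciferase luminescence; read-out: percent activation versus DMSO; benchmarks: DMSO and mock-transfected background; replicates: one test per compound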
Jurkat viability: cytotoxic compounds reducing Jurkat cell viability | AID 463 | Jurkat E6.1 viability, ATP luminescence, 48 h | 56,000 compounds, 1.2% hits | inhibition, % at 4 µM;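 active means inhibition above the mean inhibition of all tested compounds plus 3 SD, cut at about 28% in these data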
HEK293 NFkB inh: lowers PMA/ionomycin-induced NF-kB signal in HEK293 cells; AID 465; inhibition, % at 3 µM; 62,000 compounds, 0.21% hits; HEK-293 NF-kB luciferase reporter, luminescence;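 active means inhibition above the mean of all tested compounds plus 3 SD, cut at about 40% in these data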;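 further: 0% = stimulated DMSO wells and 100% = 10 µM reference inhibitor 5653914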
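System – HEK-293 cells with stable firefly luciferase reporter driven by four HIV NF-kB elements · Doses – one dose, 3 µM · Schedule – 1 h compound pre-incubation, 16 h PMA/ionomycin at 37 °C · Technique – luminescence from luciferase substrate reagent · Measure – percent inhibition normalized per plate to DMSO and reference-inhibitor controls · Replicates – tested once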
RORA act: activates the human nuclear receptor RORA; P35398; 65,000 compounds, 1.5% hits; AID 560; activation, % at 10 µM; CHO-K1 Gal4-RORA LBD luciferase reporter, luminescence; percent increase over mock-subtracted basal signal;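 active means activation above the mean of all tested compounds plus 3 SD, cut at about 49% in these data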;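 further: 0% = DMSO-treated RORA cells and 100% = added signal equal to DMSO minus mock-transfected cells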
Target sequence (P35398 whole entry, looked up, the tested form may be a part): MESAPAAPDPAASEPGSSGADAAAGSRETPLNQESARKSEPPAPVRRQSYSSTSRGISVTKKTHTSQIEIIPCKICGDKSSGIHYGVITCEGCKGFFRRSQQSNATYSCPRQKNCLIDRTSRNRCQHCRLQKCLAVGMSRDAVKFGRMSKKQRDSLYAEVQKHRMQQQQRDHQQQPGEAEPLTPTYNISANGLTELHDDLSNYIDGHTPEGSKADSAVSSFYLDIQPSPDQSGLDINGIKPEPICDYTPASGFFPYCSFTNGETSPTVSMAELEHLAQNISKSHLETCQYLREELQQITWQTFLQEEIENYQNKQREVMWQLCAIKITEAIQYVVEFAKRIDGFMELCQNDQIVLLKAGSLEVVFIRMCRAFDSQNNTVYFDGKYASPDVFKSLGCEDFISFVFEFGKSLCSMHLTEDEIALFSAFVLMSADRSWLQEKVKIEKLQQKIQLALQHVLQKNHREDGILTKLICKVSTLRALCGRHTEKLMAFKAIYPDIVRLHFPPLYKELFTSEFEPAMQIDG
MT1-MMP txn act: activates MT1-MMP transcription. HT1080 MT1-MMP promoter luciferase reporter, luminescence, overnight; active compounds read high. activation factor at 10 µM. 86,000 compounds, 0.16% hits;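 active means activation factor of at least 2 for MT1-MMP transcription at 10 µM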
* hit, by the source's call; x = not tested or not shown.

SMILES | SF-1 act | Jurkat viability | HEK293 NFkB inh | RORA act | MT1-MMP txn act
c1ccc(-c2noc(-c3ccc4ccccc4c3)n2)nc1 | -91.4 | 12.8 | 75.1* | -91.5 | 0.1
COC(=O)/C(=C(/F)Sc1cc(C)c(O)c(C)c1)C(F)(F)F | x | x | x | x | 1.1
c1ccc(-c2noc(-c3ccncc3)n2)nc1 | 14.2 | 9.7 | -35.8 | 34.7 | 1.1
COC(=O)c1[nH]c2c(c1C)C(=O)CC(c1cccs1)C2 (stereo not drawn) | -14.3 | 97.2* | 32.4 | -8.8 | 0.5
CCOC(=O)c1c(NC(=O)Cc2cccs2)sc2c1CCCC2 | -16.4 | -3.2 | 26.2 | -16.6 | 1.2
CCc1cc2c(SCC(=O)c3ccc(Cl)s3)ncnc2s1 | x | x | x | x | 1.3
O=C1c2ccccc2C(=O)N1CCOc1ccccc1 | x | x | x | x | 2.1*
c1ccc(-c2noc(-c3ccc4c(c3)OCO4)n2)nc1 | -74.8 | 41.0* | 41.2* | -77.5 | 0
CC1CCN(C(=O)c2cc(-c3ccccc3O)on2)CC1 | 99.1* | 2.4 | -25.1 | 63.8* | 1.2
COCCn1c(C)cc(C(=O)COC(=O)c2cc3c(s2)CCC3)c1C | 1.8 | 2.9 | 14.7 | -15.6 | 1.5
c1ccc(-c2noc(CN3CCN(c4ccccc4)CC3)n2)cc1 | -1.3 | -0.5 | -20.1 | -9.3 | 1.1
O=C(Nc1nnc(C23CC4CC(CC(C4)C2)C3)s1)c1ccco1 | 20.9 | -5.1 | -42.8 | 91.0* | 2*
Cc1csc(NC(=O)c2cc3c(s2)-c2ccccc2OC3)n1 | 43.0 | 23.7 | -19.0 | 63.4* | 1.6
CCOC(=O)c1[nH]c2c(c1C)C(=O)CC(c1ccco1)C2 (stereo not drawn) | -43.2 | 99.8* | 41.3* | -25.9 | 0.3
Cc1cnc(C(=O)Nc2cccc3cccnc23)cn1 | -60.9 | 84.5* | 1.6 | -27.0 | 0.9
CCOc1ccccc1C(=O)N1CCCCC1C (stereo not drawn) | 2.7 | -5.8 | 9.9 | -1.7 | 1
O=C(c1cn(-c2ccccc2)nc1-c1cccs1)N1CCN(c2ccccn2)CC1 | 16.4 | -1.9 | 7.4 | 42.4 | 1.3
CC1=C(C(=O)OCC(Br)(Br)Br)C(c2ccccc2)NC(=O)N1CCCC(=O)O (stereo not drawn) | x | x | x | x | 1.3
CCOC(=O)c1[nH]c(C)c(C(=O)NCCC2=CCCCC2)c1C | 24.0 | 12.4 | -0.5 | 0.7 | 1.1
COc1nc(-c2ccccc2)ccc1-c1noc(COc2ccccc2)n1 | -11.0 | 0.3 | 12.5 | -10.1 | 1
O=C(NCC1CCCO1)c1ccc2nc(N3CCCCC3)sc2c1 (stereo not drawn) | 53.9* | -4.8 | -57.8 | 59.4* | 1.5
CCCn1nc(C(=O)N2CC(=O)Nc3ccccc32)c2ccccc2c1=O | 18.6 | 73.5* | 6.1 | 15.0 | 1.2
COC(=O)c1cc(Nc2ncnc3c2cnn3-c2ccccc2)cc(C(=O)OC)c1 | -10.6 | 1.1 | 4.1 | 13.8 | 1.1
CCN(CC)c1ccc(C=Nc2ccc(C#N)cc2)c(O)c1 | -4.8 | -8.1 | 3.8 | 0.3 | 1.2
Cn1c(C(=O)O)c(CC(=O)N2CCC(Cc3ccccc3)CC2)c2ccccc21 | x | x | x | x | 1.2
SMILES | SF-1 act | Jurkat viability | HEK293 NFkB inh | RORA act | MT1-MMP txn act
CCOC(=O)N1CCC(Nc2ncnc3c2cnn3-c2ccc(Cl)cc2)CC1 | 15.2 | -6.2 | -2.8 | -13.4 | 1.2
CCC/C=C(\CCC)C(NS(=O)(=O)c1ccc(C(F)(F)F)cc1)c1ccc(-c2ccccc2)cc1 (stereo not drawn) | x | x | x | x | 1.2
O=C(NCCc1ccc(Cl)cc1)c1cnc2n(c1=O)CCS2 | 33.9 | -4.9 | -12.7 | 34.8 | 1.3
Brc1ccc(C2=CC(c3cccs3)n3ncnc3N2)cc1 (stereo not drawn) | x | x | x | x | 1.4
O=C(NCC(c1cccs1)N1CCOCC1)c1ccc(Cl)s1 (stereo not drawn) | -26.1 | 95.0* | 12.9 | -7.7 | 0.3
O=C(NCCn1ccc2ccccc21)c1ccc(S(=O)(=O)N2CCCCC2)cc1 | 2.9 | -4.0 | 7.6 | -1.8 | 1.1
CCOc1ccc(-n2nc3c(-n4ncc(C#N)c4N)nnc(C)c3c2C)cc1 | x | x | x | x | 1.1
O=C(Cn1c(CC(=O)N2CCCC2)nc2ccccc21)NCc1ccccc1 | -4.7 | -2.1 | 22.1 | -2.9 | 1.1
CCCCc1cc2c(c(NC(=O)CC)n1)c(=O)oc1ccccc12 | -0.6 | 0.2 | 3.8 | -10.2 | 1.1
Cc1cc(=O)n2[nH]cc(C(=O)O)c2n1 | x | x | x | x | 1.3
C=CCOc1ccc(/C=C/C(C)=N\O)cc1 | 19.8 | -0.3 | -14.3 | 86.4* | 1.1
Fc1ccc(Br)cc1C1C=C(c2cccnc2)Nc2ncnn21 (stereo not drawn) | 31.8 | 38.9* | 3.9 | 8.3 | 1
COc1ccc2c(c1)[nH]c1c(=O)n(CC3CCCO3)cnc12 (stereo not drawn) | 50.8* | x | x | 16.8 | x
NC(=O)c1c(NC(=O)Cc2cccs2)sc2c1CCC2 | 51.2* | -1.3 | 0.7 | 25.2 | 1.1
COc1ccc(Nc2nc(C)c3ccccc3n2)cc1 | 98.7* | -4.4 | -17.3 | 55.1* | 2.1*
O=C(COC(=O)c1ccccc1OCc1ccc(Cl)cc1)NC1CC1 | x | x | x | x | 1.1
O=c1c2ccccc2nnn1CSc1ccc2c(c1)OCCO2 | 77.3* | -3.4 | -25.3 | 38.0 | 1.4
CSCCOC(=O)c1[nH]c2c(c1C)C(=O)CC(c1ccco1)C2 (stereo not drawn) | 41.2 | 85.1* | 29.2 | 3.9 | 0.4
CCOc1ccccc1NC(=O)c1cccc(NC(=O)c2ccco2)c1 | -1.3 | 81.3* | 41.8* | 34.8 | 0.5
COc1ccccc1S(=O)(=O)Cc1ccc(C(=O)N2CCN(c3ccccc3)CC2)o1 | -3.7 | -3.5 | 22.6 | 3.9 | 1.2
CCn1c(C)nc2cc(-c3nc4n(n3)Cc3ccccc3-4)ccc21 | -95.7 | 61.9* | 93.1* | -95.7 | 0
COc1ccc(CNC(=O)c2cc3c(C)nc4ccccc4c3o2)c(OC)c1 | -41.6 | 60.2* | 17.1 | -55.4 | 1.1
Clc1ccccc1OCc1nc(-c2ccncc2)no1 | 91.5* | 0.6 | -28.4 | 54.5* | 1.5
CCc1cc2c(=O)c(-c3cscn3)coc2cc1OC | 38.6 | -3.0 | -10.5 | 51.5* | 1.5
c1ccc(OCCCc2nc(-c3ccncc3)no2)cc1 | -4.0 | 11.3 | -2.3 | -12.2 | 1
SMILES | SF-1 act | Jurkat viability | HEK293 NFkB inh | RORA act | MT1-MMP txn act
CCS(=O)(=O)CCSc1nc2ccccc2o1 | 4.7 | -9.3 | 7.5 | 13.8 | 1.1
O=C(NCc1ccc2c(c1)OCO2)c1cnc2n(c1=O)CCS2 | -5.3 | 1.2 | 7.6 | 4.5 | 1.2
COc1ccccc1NC(=O)N(Cc1ccco1)Cc1cc2ccc(C)c(C)c2[nH]c1=O | 24.7 | 79.5* | 15.9 | 37.1 | 0.5
Cc1nc2ccccc2n1CC(=O)NCc1ccccc1 | -12.8 | 41.4* | 18.0 | -6.7 | 1.1
O=C(Cn1cnc2ccccc2c1=O)c1ccc2c(c1)OCCO2 | 75.1* | 0.0 | -23.3 | 38.9 | 1.1
O=C(Nc1ccccc1)N(O)c1ccc(Cl)cc1 | 58.1* | 1.3 | 1.1 | 46.1 | 1.9
CC(=O)c1cccc(NC(=O)c2cnn3ccccc23)c1 | 66.6* | -7.8 | -11.1 | 9.2 | 1

Bioassay records (PubChem BioAssay)
